Tests used:
Liver [1] = test: Detoxification activity against lead-induced toxicity in mouse assessed as reduction lead level in liver per gram of organ at 0.4 mmol/kg, ip qd for 5 days measured 24 hrs last post dose by synchrotron X-ray fluorescence analysis; assay type: functional
Outline: (§1)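 Lead-loaded mice were given normal saline vehicle (negative control) or test agent at 0.2, 0.4 or 0.6 mmol/kg. Lead was measured in liver, kidney, left femur and brain and reported as mean ± SD µg Pb/g organ against the NS group.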

Liver [2] = test: Toxicity in mouse assessed as effect on calcium level in liver per gram of organ at 0.4 mmol/kg, ip qd for 5 days; assay type: organism-based; details: in vivo, 120 h
Brain [3] = test: Toxicity in mouse assessed as effect on copper level in brain per gram of organ at 0.4 mmol/kg, ip qd for 5 days; assay type: organism-based; details: in vivo, 120 h
Brain [4] = test: Toxicity in mouse assessed as effect on calcium level in brain per gram of organ at 0.4 mmol/kg, ip qd for 5 days; assay type: organism-based; details: in vivo, 120 h
[5] = Detoxification activity against lead-induced toxicity in mouse assessed as reduction lead level in urine at 0.4 mmol/kg, ip qd for 5 days measured 24 hrs last post dose by synchrotron X-ray fluorescence analysis; assay type: functional
Outline: (§2)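 Lead-loaded mice were given normal saline vehicle, DL-penicillamine or NaDMS (positive controls), or test agent, each at 0.4 mmol/kg; n = 12 per group. Lead was measured in feces and urine and reported as mean ± SD µg Pb/g excrement against the NS group.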

Liver [6] = test: Toxicity in mouse assessed as effect on copper level in liver per gram of organ at 0.4 mmol/kg, ip qd for 5 days; assay type: organism-based; details: in vivo, 120 h
Kidney [7] = test: Detoxification activity against lead-induced toxicity in mouse assessed as reduction lead level in kidney per gram of organ at 0.4 mmol/kg, ip qd for 5 days measured 24 hrs last post dose by synchrotron X-ray fluorescence analysis; assay type: functional; outline: as §1
Brain [8] = test: Toxicity in mouse assessed as effect on manganese level in brain per gram of organ at 0.4 mmol/kg, ip qd for 5 days; assay type: organism-based; details: in vivo, 120 h
Femur = test: Detoxification activity against lead-induced toxicity in mouse assessed as reduction lead level in femurs per gram of organ at 0.4 mmol/kg, ip qd for 5 days measured 24 hrs last post dose by synchrotron X-ray fluorescence analysis; assay type: functional; outline: as §1
Brain [9] = test: Toxicity in mouse assessed as effect on zinc level in brain per gram of organ at 0.4 mmol/kg, ip qd for 5 days; assay type: organism-based; details: in vivo, 120 h
Kidney [10] = test: Toxicity in mouse assessed as effect on manganese level in kidney per gram of organ at 0.4 mmol/kg, ip qd for 5 days; assay type: organism-based; details: in vivo, 120 h
[11] = Detoxification activity against lead-induced toxicity in mouse assessed as reduction lead level in feces at 0.4 mmol/kg, ip qd for 5 days measured 24 hrs last post dose by synchrotron X-ray fluorescence analysis; assay type: functional; outline: as §2
Brain [12] = test: Toxicity in mouse assessed as effect on iron level in brain per gram of organ at 0.4 mmol/kg, ip qd for 5 days; assay type: organism-based; details: in vivo, 120 h
Brain [13] = test: Detoxification activity against lead-induced toxicity in mouse assessed as reduction lead level in brain per gram of organ at 0.4 mmol/kg, ip qd for 5 days measured 24 hrs last post dose by synchrotron X-ray fluorescence analysis; assay type: functional; outline: as §1
Mus musculus = test: Toxicity in mouse assessed as change in bodyweight at 0.4 mmol/kg, ip qd for 5 days; assay type: organism-based; details: in vivo, 120 h
Outline: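 Lead-loaded mice were given normal saline vehicle or test agent at 0.4 mmol/kg. Body weights were recorded and compared with the NS group to assess growth.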

Liver [14] = test: Toxicity in mouse assessed as effect on zinc level in liver per gram of organ at 0.4 mmol/kg, ip qd for 5 days; assay type: organism-based; details: in vivo, 120 h
Kidney [15] = test: Toxicity in mouse assessed as effect on copper level in kidney per gram of organ at 0.4 mmol/kg, ip qd for 5 days; assay type: organism-based; details: in vivo, 120 h
Liver [16] = test: Toxicity in mouse assessed as effect on manganese level in liver per gram of organ at 0.4 mmol/kg, ip qd for 5 days; assay type: organism-based; details: in vivo, 120 h
Kidney [17] = test: Toxicity in mouse assessed as effect on zinc level in kidney per gram of organ at 0.4 mmol/kg, ip qd for 5 days; assay type: organism-based; details: in vivo, 120 h
Liver [18] = test: Toxicity in mouse assessed as effect on iron level in liver per gram of organ at 0.4 mmol/kg, ip qd for 5 days; assay type: organism-based; details: in vivo, 120 h
Kidney [19] = test: Toxicity in mouse assessed as effect on iron level in kidney per gram of organ at 0.4 mmol/kg, ip qd for 5 days; assay type: organism-based; details: in vivo, 120 h
Kidney [20] = test: Toxicity in mouse assessed as effect on calcium level in kidney per gram of organ at 0.4 mmol/kg, ip qd for 5 days; assay type: organism-based; details: in vivo, 120 h

Structure (SMILES) | Activity (Liver [1]) [µg/g] | Activity (Liver [2]) [µg/g] | Activity (Brain [3]) [µg/g] | Activity (Brain [4]) [µg/g] | Activity [5] [µg/g] | Activity (Liver [6]) [µg/g] | Activity (Kidney [7]) [µg/g] | Activity (Brain [8]) [µg/g] | Activity (Femur) [µg/g] | Activity (Brain [9]) [µg/g] | Activity (Kidney [10]) [µg/g] | Activity [11] [µg/g] | Activity (Brain [12]) [µg/g] | Activity (Brain [13]) [µg/g] | Activity (Mus musculus) [g] | Activity (Liver [14]) [µg/g] | Activity (Kidney [15]) [µg/g] | Activity (Liver [16]) [µg/g] | Activity (Kidney [17]) [µg/g] | Activity (Liver [18]) [µg/g] | other results
CC(C)[C@H](NC(=O)C1SC(C)(C)SC1C(=O)O)C(=O)O (stereo not given in full) | 3.19 | 60.24 | 2.55 | 72 | 2.65 | 3.51 | 6.16 | 0.76 | 14.93 | 34.51 | 1.4 | 4.76 | 57.35 | 1.49 | 29.9 | 36.49 | 3.62 | 1.4 | 27.64 | 155.25 | Activity (Kidney [19]): 95.56 µg/g; Activity (Kidney [20]): 76.97 µg/g
CC1(C)SC(C(=O)O)C(C(=O)N[C@@H](CCC(N)=O)C(=O)O)S1 (stereo not given in full) | 3.07 | 59.07 | 2.64 | 71.82 | 2.89 | 3.76 | 6.86 | 0.69 | 14.59 | 34.68 | 1.33 | 4.5 | 57.66 | 1.02 | 29.6 | 37.85 | 3.59 | 1.37 | 28.09 | 153.02 | Activity (Kidney [19]): 94.48 µg/g; Activity (Kidney [20]): 76.93 µg/g
CC1(C)SC(C(=O)O)C(C(=O)N[C@@H](CCC(=O)O)C(=O)O)S1 (stereo not given in full) | 5.64 | 60.4 | 2.5 | 69.99 | 2.65 | 3.72 | 7.21 | 0.77 | 13.69 | 34.99 | 1.35 | 4.49 | 57.57 | 1.22 | 30.5 | 38.01 | 3.73 | 1.4 | 28.16 | 154.4 | Activity (Kidney [19]): 93.97 µg/g; Activity (Kidney [20]): 77.45 µg/g
CC1(C)SC(C(=O)O)C(C(=O)N[C@@H](Cc2ccccc2)C(=O)O)S1 (stereo not given in full) | 4.6 | 60.61 | 2.59 | 69.84 | 1.72 | 3.63 | 6.61 | 0.75 | 16.75 | 34.51 | 1.43 | 4.85 | 56.31 | 1.11 | 29.9 | 36.69 | 3.59 | 1.31 | 27.57 | 154.97 | Activity (Kidney [19]): 94.82 µg/g; Activity (Kidney [20]): 76.76 µg/g
CC1(C)SC(C(=O)O)C(C(=O)N[C@@H](Cc2c[nH]c3ccccc23)C(=O)O)S1 (stereo not given in full) | 5.59 | 59.69 | 2.39 | 69.35 | 2.84 | 3.76 | 7.5 | 0.78 | 17.66 | 33.04 | 1.4 | 4.14 | 56.94 | 1.21 | 30.8 | 36.96 | 3.69 | 1.4 | 27.99 | 153.84 | Activity (Kidney [19]): 93.07 µg/g; Activity (Kidney [20]): 76.92 µg/g

Source: ChEMBL document CHEMBL1681713, “Lead detoxification activities and ADMET hepatotoxicities of a class of novel 5-(1-carbonyl-L-amino-acid)-2,2-dimethyl-[1,3]dithiolane-4-carboxylic acids” (Bioorg Med Chem Lett, 2011)
